The source made the active and inactive calls. The rule behind the calls is not given here.

The species named for assay [1] is Homo sapiens. Put plainly: Agonist activity at HSP70 in human HEK293H cells transfected with HTT17Q assessed as reduction in HTT protein aggregation at 10 uM measured after 6 hrs by DAPI staining based confocal microscopy. Type of assay: cell-based. In a few lines: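 HEK293H cells transfected with 4 μg HTT17Q-mCherry construct; 24 h post-transfection treated with 10 μM compound or DMSO vehicle control for 6 h. Cells stained with DAPI and imaged by confocal microscopy. Aggregates (puncta) counted per cell with a bright-spot detection tool. Significance assessed against DMSO control.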

For assay [2], the target named is Histone deacetylase 1 (Homo sapiens) (UniProt Q13547). Put plainly: Inhibition of HDAC1 in human HeLa nuclear extract at 0.1 to 1 uM using HDAC substrate incubated for 30 mins by microplate reader assay. It is filed as cell-free.
The target of assay [3] is Histone deacetylase 2 (Homo sapiens) (UniProt Q92769). Put plainly: Inhibition of HDAC2 in human HeLa nuclear extract at 0.1 to 1 uM using HDAC substrate incubated for 30 mins by microplate reader assay. It is filed as cell-free.
In assay [4] the target is Histone deacetylase 3 (Homo sapiens) (UniProt O15379). Put plainly: Inhibition of HDAC3 in human HeLa nuclear extract at 0.1 to 1 uM using HDAC substrate incubated for 30 mins by microplate reader assay. Type of assay: cell-free.
The target of assay [5] is Histone deacetylase 4 (Homo sapiens) (UniProt P56524). Put plainly: Inhibition of recombinant human GST-His-tagged HDAC4 at 0.1 to 1 uM using fluorogenic HDAC substrate incubated for 30 mins by microplate reader assay.
Assay [6] has as its target Histone deacetylase 5 (Homo sapiens) (UniProt Q9UQL6). Put plainly: Inhibition of recombinant human GST-His-tagged HDAC5 at 0.1 to 1 uM using fluorogenic HDAC substrate incubated for 30 mins by microplate reader assay.
The target in assay [7] is T1, Protein deacetylase HDAC6 (Homo sapiens) (UniProt Q9UBN7).
T1 sequence (whole entry): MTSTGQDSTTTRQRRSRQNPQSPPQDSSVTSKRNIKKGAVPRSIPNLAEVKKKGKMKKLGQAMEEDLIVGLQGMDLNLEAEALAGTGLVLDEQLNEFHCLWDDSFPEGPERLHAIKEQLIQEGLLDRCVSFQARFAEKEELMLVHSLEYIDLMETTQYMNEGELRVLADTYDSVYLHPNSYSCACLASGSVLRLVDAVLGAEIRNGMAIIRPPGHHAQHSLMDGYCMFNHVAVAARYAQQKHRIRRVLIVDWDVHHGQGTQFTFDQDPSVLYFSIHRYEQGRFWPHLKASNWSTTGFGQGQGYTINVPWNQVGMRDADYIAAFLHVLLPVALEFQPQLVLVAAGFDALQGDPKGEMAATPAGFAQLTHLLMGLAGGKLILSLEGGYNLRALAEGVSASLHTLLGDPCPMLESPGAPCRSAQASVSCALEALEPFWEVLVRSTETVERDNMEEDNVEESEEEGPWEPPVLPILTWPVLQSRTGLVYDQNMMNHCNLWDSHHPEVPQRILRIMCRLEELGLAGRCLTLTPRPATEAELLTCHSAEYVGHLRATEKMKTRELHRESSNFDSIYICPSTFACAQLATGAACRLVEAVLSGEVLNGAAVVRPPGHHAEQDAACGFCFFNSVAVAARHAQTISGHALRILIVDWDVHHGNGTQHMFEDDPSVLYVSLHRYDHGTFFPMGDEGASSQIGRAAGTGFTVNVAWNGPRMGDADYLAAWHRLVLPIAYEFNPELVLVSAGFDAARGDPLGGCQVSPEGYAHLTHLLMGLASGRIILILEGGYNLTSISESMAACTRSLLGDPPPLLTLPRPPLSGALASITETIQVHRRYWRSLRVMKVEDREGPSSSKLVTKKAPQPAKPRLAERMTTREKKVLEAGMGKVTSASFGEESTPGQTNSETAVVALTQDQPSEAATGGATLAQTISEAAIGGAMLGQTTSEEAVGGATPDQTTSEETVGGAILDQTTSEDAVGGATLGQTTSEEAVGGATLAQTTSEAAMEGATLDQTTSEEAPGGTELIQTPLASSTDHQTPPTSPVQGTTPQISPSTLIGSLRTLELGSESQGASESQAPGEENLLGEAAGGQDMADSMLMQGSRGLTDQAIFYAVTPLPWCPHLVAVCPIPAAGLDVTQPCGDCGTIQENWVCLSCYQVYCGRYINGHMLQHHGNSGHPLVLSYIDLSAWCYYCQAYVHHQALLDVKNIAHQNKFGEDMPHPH
Kind of assay: Inhibition of recombinant human GST-His-tagged HDAC6 at 0.1 to 1 uM using fluorogenic HDAC substrate incubated for 30 mins by microplate reader assay.

Assay [8] addresses T2, Histone deacetylase 7 (Homo sapiens) (UniProt Q8WUI4).
T2 sequence (whole entry): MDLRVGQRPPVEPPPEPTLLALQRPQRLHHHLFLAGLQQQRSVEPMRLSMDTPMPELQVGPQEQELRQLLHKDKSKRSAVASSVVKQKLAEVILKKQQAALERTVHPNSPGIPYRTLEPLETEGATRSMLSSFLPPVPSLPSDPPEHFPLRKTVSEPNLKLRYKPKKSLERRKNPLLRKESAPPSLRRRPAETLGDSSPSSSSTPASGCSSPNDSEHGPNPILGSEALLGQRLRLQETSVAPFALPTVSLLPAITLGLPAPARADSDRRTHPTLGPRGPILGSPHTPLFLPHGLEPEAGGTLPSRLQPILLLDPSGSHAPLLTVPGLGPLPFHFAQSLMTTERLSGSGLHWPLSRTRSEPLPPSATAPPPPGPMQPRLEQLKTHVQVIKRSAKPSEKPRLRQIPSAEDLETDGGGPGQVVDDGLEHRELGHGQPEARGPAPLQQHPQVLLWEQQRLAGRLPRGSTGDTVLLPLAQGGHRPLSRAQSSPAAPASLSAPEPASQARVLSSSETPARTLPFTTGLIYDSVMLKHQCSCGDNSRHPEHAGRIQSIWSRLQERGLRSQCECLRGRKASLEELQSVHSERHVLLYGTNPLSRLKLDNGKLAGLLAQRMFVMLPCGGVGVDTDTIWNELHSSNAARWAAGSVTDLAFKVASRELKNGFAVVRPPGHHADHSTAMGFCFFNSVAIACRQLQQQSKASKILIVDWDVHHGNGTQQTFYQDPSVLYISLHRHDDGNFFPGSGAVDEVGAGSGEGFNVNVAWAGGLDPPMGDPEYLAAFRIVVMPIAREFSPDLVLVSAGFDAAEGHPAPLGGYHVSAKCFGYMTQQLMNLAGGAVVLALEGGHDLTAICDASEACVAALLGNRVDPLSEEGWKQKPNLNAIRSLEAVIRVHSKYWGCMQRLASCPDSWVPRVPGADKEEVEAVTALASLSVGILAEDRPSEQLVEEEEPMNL
Kind of assay: Inhibition of recombinant human GST-His-tagged HDAC7 at 1 uM using fluorogenic HDAC substrate incubated for 30 mins by microplate reader assay relative to control.

For assay [9], the target named is T3, Histone deacetylase 8 (Homo sapiens) (UniProt Q9BY41).
T3 sequence (whole entry): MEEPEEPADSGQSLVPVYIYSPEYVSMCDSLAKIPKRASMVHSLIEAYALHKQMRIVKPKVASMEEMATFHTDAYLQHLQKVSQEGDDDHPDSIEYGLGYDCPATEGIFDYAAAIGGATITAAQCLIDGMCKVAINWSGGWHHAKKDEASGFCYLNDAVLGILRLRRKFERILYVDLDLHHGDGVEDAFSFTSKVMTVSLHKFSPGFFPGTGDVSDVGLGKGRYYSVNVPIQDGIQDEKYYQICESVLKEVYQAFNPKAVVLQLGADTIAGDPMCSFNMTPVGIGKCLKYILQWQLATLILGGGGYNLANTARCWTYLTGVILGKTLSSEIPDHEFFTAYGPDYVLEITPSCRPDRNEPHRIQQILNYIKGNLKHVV
Kind of assay: Inhibition of recombinant human GST-His-tagged HDAC8 at 1 uM using fluorogenic HDAC substrate incubated for 30 mins by microplate reader assay relative to control.

Sequence of Histone deacetylase 4 (Homo sapiens) (P56524 whole entry): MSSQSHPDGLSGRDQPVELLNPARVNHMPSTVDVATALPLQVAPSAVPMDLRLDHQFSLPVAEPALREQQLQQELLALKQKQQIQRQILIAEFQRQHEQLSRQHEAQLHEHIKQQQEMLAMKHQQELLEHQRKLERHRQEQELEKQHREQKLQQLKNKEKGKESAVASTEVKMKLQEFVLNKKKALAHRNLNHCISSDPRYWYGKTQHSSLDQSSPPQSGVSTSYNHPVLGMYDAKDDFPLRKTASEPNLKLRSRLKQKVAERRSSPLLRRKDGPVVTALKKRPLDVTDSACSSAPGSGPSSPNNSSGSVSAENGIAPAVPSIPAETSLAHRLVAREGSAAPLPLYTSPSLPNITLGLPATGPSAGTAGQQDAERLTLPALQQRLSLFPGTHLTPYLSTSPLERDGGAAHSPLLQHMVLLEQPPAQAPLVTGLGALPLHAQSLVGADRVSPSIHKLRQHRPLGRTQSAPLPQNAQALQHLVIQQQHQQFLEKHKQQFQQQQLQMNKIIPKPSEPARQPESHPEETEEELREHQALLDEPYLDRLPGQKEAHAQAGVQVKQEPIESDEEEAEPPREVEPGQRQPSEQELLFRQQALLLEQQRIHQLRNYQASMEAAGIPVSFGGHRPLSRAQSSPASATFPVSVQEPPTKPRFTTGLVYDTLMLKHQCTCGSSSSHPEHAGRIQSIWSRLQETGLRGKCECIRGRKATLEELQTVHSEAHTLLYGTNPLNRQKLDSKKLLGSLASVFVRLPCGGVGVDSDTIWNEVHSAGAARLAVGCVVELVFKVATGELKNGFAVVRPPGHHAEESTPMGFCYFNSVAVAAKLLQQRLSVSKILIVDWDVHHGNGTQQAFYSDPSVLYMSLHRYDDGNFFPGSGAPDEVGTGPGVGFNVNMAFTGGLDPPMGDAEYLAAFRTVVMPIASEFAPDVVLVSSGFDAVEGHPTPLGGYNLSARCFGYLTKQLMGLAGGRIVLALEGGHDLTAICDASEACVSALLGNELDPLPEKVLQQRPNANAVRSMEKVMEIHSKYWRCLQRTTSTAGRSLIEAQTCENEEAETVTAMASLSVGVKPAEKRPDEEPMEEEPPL
Sequence of Histone deacetylase 3 (Homo sapiens) (O15379 whole entry): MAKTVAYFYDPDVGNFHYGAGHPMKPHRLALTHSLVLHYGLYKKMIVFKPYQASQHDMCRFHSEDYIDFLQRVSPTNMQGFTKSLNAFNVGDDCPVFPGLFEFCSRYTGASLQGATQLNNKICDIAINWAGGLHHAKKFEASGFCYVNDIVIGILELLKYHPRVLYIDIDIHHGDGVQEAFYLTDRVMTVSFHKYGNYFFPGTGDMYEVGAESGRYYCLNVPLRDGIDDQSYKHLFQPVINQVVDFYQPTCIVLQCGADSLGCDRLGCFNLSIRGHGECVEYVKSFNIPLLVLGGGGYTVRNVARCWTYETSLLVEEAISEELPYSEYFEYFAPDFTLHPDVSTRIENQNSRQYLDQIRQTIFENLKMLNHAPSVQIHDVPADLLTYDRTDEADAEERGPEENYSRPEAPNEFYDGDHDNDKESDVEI
Sequence of Histone deacetylase 5 (Homo sapiens) (Q9UQL6 whole entry): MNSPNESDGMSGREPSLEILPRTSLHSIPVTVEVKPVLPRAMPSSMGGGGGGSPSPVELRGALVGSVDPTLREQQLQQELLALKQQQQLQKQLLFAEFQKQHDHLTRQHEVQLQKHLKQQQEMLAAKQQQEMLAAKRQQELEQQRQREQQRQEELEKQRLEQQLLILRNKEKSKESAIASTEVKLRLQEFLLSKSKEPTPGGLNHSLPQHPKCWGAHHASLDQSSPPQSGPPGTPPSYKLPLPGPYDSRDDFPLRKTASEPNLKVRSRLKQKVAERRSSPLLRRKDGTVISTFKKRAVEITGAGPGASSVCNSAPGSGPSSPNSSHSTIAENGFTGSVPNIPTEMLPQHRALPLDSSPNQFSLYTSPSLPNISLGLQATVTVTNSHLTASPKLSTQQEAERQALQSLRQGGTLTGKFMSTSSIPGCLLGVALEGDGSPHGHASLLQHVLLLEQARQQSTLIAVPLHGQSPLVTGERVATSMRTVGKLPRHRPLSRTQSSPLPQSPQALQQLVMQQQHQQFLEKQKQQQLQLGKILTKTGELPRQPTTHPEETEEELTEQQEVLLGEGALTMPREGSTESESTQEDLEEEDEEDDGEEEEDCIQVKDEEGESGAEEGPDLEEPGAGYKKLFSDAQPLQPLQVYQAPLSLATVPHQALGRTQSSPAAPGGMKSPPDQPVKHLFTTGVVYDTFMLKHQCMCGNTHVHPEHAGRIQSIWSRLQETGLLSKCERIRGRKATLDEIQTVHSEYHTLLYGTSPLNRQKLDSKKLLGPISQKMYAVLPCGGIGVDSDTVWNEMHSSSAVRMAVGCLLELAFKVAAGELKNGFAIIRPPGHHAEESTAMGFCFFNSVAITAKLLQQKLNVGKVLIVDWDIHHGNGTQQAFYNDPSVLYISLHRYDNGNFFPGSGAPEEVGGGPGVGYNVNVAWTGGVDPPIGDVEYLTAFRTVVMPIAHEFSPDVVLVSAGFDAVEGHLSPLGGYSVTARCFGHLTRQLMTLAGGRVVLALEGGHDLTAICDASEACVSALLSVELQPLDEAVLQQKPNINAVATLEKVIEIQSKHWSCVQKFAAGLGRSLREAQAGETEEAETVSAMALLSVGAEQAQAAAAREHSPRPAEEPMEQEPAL
Sequence of Histone deacetylase 2 (Homo sapiens) (Q92769 whole entry): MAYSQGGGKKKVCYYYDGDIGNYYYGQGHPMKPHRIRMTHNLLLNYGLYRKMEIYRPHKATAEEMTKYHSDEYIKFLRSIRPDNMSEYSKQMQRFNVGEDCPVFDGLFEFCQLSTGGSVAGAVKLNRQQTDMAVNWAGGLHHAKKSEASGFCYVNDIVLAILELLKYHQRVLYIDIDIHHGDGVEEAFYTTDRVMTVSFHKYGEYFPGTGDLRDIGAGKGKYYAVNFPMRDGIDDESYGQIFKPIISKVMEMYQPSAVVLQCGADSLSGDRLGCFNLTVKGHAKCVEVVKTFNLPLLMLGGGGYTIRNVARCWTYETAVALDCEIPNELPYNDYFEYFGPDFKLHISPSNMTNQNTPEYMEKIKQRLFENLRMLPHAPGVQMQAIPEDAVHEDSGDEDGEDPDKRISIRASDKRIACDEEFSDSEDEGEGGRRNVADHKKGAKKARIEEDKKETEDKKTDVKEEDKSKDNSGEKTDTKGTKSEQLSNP
Sequence of Histone deacetylase 1 (Homo sapiens) (Q13547 whole entry): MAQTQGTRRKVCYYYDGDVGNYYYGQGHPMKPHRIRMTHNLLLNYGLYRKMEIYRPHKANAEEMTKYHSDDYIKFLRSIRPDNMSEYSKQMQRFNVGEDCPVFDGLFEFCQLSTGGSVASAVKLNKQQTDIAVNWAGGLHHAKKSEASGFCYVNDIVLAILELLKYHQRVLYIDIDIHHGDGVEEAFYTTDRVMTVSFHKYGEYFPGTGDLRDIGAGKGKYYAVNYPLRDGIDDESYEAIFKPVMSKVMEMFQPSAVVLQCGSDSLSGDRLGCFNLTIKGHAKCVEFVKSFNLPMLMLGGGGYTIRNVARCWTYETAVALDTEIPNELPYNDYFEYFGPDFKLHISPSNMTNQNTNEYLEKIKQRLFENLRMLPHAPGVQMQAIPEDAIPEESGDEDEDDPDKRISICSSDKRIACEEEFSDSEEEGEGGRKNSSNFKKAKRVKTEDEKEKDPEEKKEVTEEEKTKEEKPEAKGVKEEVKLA

As to `CC1=C(C(=O)OCc2ccccc2)C(c2ccc(Cl)cc2Cl)NC(=O)N1CCCC(=O)O` (stereo not given), the result in [1] was Active.
By inhibition is commonly meant the share of the control response that was lost under treatment. Take `CCOC(=O)C1=CN(Cc2ccc(C(=O)NO)cc2)S(=O)(=O)NC1c1ccc(Cl)cc1Cl` (stereo not given): in assay [1], the outcome was Active. Besides, the inhibition entry in [2], in assay [3], in assay [4], in [5], in assay [6] and in [7] was “inactive” each time. The inhibition in assay [8] was 40%; in [9], 35 to 60%.
In the case of `COC(=O)CCCN1C=C(C(=O)OCc2ccccc2)C(c2ccc(Cl)cc2Cl)NS1(=O)=O` (stereo not given), the result in assay [1] was Active.
As for `CCOC(=O)C1=CN(CCCC(=O)OC)S(=O)(=O)NC1c1ccc(Cl)cc1Cl` (stereo not given), the outcome in assay [1] was Active.
Take `CCOC(=O)C1=CNS(=O)(=O)N(Cc2ccc(C(=O)O)cc2)C1c1ccc(Cl)cc1Cl` (stereo not given): the result in assay [1] was Active. The inhibition entry in [2], in assay [3], in assay [4], in assay [5], in [6] and in [7] was “inactive” each time. Further, the inhibition in [9] lay within 35 to 60%.
Consider `COC(=O)CCCN1C=C(C(=O)O)C(c2ccc(Cl)cc2Cl)NS1(=O)=O` (stereo not given), for which the outcome in assay [1] was Active. The inhibition entry in assay [2], in assay [3], in [4], in assay [5], in assay [6] and in assay [7] was “inactive” throughout. The inhibition in assay [9] is 35 to 60%.
For `O=C(O)CCCN1C=C(C(=O)O)C(c2ccc(Cl)cc2Cl)NS1(=O)=O` (stereo not given), in assay [1], the result was Active.
On the same count and under the same terms, the result for `CCOC(=O)C1=CN(C(=O)OC(C)(C)C)S(=O)(=O)N(Cc2ccc(C(=O)OC(C)(C)C)cc2)C1c1ccc(Cl)cc1Cl` (stereo not given) reads “Active”.
`CCOC(=O)C1=CN(CCCC(=O)NO)S(=O)(=O)NC1c1ccc(Cl)cc1Cl` (stereo not given): the result in assay [1] was Active. The inhibition entry in assay [2], in [3], in [4], in [5], in assay [6] and in assay [7] was “inactive” each time. In assay [9], the inhibition lay within 35 to 60%.
Turning to `CCOC(=O)C1=CN(Cc2ccc(C(=O)O)cc2)S(=O)(=O)NC1c1ccc(Cl)cc1Cl` (stereo not given), in [1], the result was Active.
On to `CCOC(=O)C1=CN(Cc2ccc(CO)cc2)S(=O)(=O)NC1c1ccc(Cl)cc1Cl` (stereo not given), for which the outcome in assay [1] was Active.
